Laboratory results from ChEMBL document CHEMBL1914430, “Synthesis of some new 1,3,5-trisubstituted pyrazolines bearing benzene sulfonamide as anticancer and anti-inflammatory agents” (Bioorg Med Chem Lett, 2011).

Tests used:
Assay type in all cases: functional
IGROV-1 = test: Anticancer activity against human IGROV1 cells after 48 hrs; settings: IGROV-1, 48 h
Procedure, shortened: (§1)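 NCI Drug Evaluation Branch 60-cell-line screen across leukemia, melanoma, lung, colon, CNS, ovarian, renal, prostate and breast panels. The incubation period is 48 h. Parameters are derived from dose–response data: GI50 is the concentration giving 50% decrease in net growth, TGI is total growth inhibition, and LC50 is net 50% loss of initial cells. Values beyond the tested range are reported as greater or less than the maximum or minimum concentration.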

SK-OV-3 = test: Anticancer activity against human SKOV3 cells after 48 hrs; settings: SK-OV-3, 48 h
Procedure, shortened: (§2)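 NCI 60-line panel protocol with a 48 h incubation. Per line: GI50 = concentration giving 50% decrease in net cell growth; TGI = total growth inhibition; LC50 = net 50% loss of initial cells. When the level was not reached or was exceeded, the value is given as greater or less than the highest or lowest concentration tested.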

MCF7 = test: Anticancer activity against human MCF7 cells after 48 hrs; settings: MCF7, 48 h; procedure, shortened: as §1
A549 = test: Anticancer activity against human A549 cells after 48 hrs; settings: A549, 48 h; procedure, shortened: as §1
KM12 = test: Anticancer activity against human KM12 cells after 48 hrs; settings: KM12, 48 h; procedure, shortened: as §1
Rattus norvegicus [1] = test: Antiinflammatory activity in Wistar rat assessed as inhibition of carrageenan-induced hind paw edema at 20 mg/kg, po administered 30 mins before carrageenan challenge measured after 3 hrs by plethysmometer
Procedure, shortened: (§3)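 Wistar rats of either sex, 150–175 g, fasted 16 h, n = 6 per group. Compound given orally at 20 mg/kg as a suspension in 1% CMC in water (10 mL/kg); controls got vehicle only. After 30 min, 0.1 mL of 1% carrageenan in saline was injected subplantar into the left hind paw. Paw volume was measured by plethysmometer at 0, 3 and 5 h. Inhibition = (1 − Vt/Vc) × 100, reported as mean ± SEM.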

SNB-75 = test: Anticancer activity against human SNB75 cells after 48 hrs; settings: SNB-75, 48 h; procedure, shortened: as §2
OVCAR-4 = test: Anticancer activity against human OVCAR4 cells after 48 hrs; settings: OVCAR-4, 48 h; procedure, shortened: as §2
CCRF-CEM = test: Anticancer activity against human CCRF-CEM cells after 48 hrs; procedure, shortened: as §1
Rattus norvegicus [2] = test: Antiinflammatory activity in Wistar rat assessed as inhibition of carrageenan-induced hind paw edema at 20 mg/kg, po administered 30 mins before carrageenan challenge measured after 5 hrs by plethysmometer; procedure, shortened: as §3
HCC 2998 = test: Anticancer activity against human HCC2998 cells after 48 hrs; settings: HCC 2998, 48 h; procedure, shortened: as §1
K562 = test: Anticancer activity against human K562 cells after 48 hrs; settings: K562, 48 h; procedure, shortened: as §1
786-0 = test: Anticancer activity against human 786-0 cells after 48 hrs; settings: 786-0, 48 h; procedure, shortened: as §1
SK-MEL-2 = test: Anticancer activity against human SK-MEL-2 cells after 48 hrs; settings: SK-MEL-2, 48 h; procedure, shortened: as §2
A498 = test: Anticancer activity against human A498 cells after 48 hrs; settings: A498, 48 h; procedure, shortened: as §1
SF-539 = test: Anticancer activity against human SF539 cells after 48 hrs; settings: SF-539, 48 h; procedure, shortened: as §2
MDA-MB-435 = test: Anticancer activity against human MDA-MB-435 cells after 48 hrs; settings: MDA-MB-435, 48 h; procedure, shortened: as §1
NCI-H460 = test: Anticancer activity against human NCI-H460 cells after 48 hrs; settings: NCI-H460, 48 h; procedure, shortened: as §2
NCI-H23 = test: Anticancer activity against human NCI-H23 cells after 48 hrs; settings: NCI-H23, 48 h; procedure, shortened: as §2
EKVX = test: Anticancer activity against human EKVX cells after 48 hrs; procedure, shortened: as §1
NCI-H226 = test: Anticancer activity against human NCI-H226 cells after 48 hrs; settings: NCI-H226, 48 h; procedure, shortened: as §2
RXF 393 = test: Anticancer activity against human RXF393 cells after 48 hrs; settings: RXF 393, 48 h; procedure, shortened: as §2
SW-620 = test: Anticancer activity against human SW620 cells after 48 hrs; settings: SW-620, 48 h; procedure, shortened: as §2
SF-268 = test: Anticancer activity against human SF268 cells after 48 hrs; settings: SF-268, 48 h; procedure, shortened: as §2
SK-MEL-28 = test: Anticancer activity against human SK-MEL-28 cells after 48 hrs; settings: SK-MEL-28, 48 h; procedure, shortened: as §2
OVCAR-3 = test: Anticancer activity against human OVCAR3 cells after 48 hrs; settings: OVCAR-3, 48 h; procedure, shortened: as §2
NCI/ADR-RES = test: Anticancer activity against human NCI/ADR-RES cells after 48 hrs; procedure, shortened: as §2
UACC-62 = test: Anticancer activity against human UACC62 cells after 48 hrs; settings: UACC-62, 48 h
Procedure, shortened: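 NCI ~60 human tumour cell line panel with a 48 h incubation. GI50 is the concentration giving a 50% fall in net growth, TGI gives total growth inhibition, and LC50 gives a net 50% loss of initial cells. An effect not reached or exceeded is reported as greater or less than the highest or lowest concentration tested.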

HCT-15 = test: Anticancer activity against human HCT15 cells after 48 hrs; settings: HCT-15, 48 h; procedure, shortened: as §1
[3] = read-out: LC50 (the source's name)

Cc1cc(O)c(C2=NN(c3ccc(S(N)(=O)=O)cc3)C(/C=C/c3ccccc3)C2)cc1Cl (configuration not stated)
GI50 (IGROV-1): 4.32 µM | LC50 (net 50% loss of initial cells) (IGROV-1): 68.7 µM | TGI (IGROV-1): 19.8 µM | GI50 (SK-OV-3): 5.52 µM | TGI (SK-OV-3): 17.9 µM | CC50 (SK-OV-3; [3]): 42.7 µM | GI50 (MCF7): 3.93 µM | LC50 (MCF7): 40.1 µM | TGI (MCF7): 16.1 µM | GI50 (A549): 11 µM | LC50 (net 50% loss of initial cells) (A549): 86 µM | TGI (A549): 30.8 µM | GI50 (KM12): 11.7 µM | LC50 (concentration causing net 50% loss of initial cells) (KM12): > 100 µM | TGI (KM12): 34.8 µM | inhibition in vivo at 20 mg/kg (Rattus norvegicus [1]): 78.9% | GI50 (SNB-75): 3.39 µM | TGI (SNB-75): 16.1 µM | CC50 (SNB-75; [3]): 44.4 µM | GI50 (OVCAR-4): 3.74 µM | LC50 (OVCAR-4): 48.6 µM | TGI (OVCAR-4): 18.9 µM | GI50 (CCRF-CEM): 17.7 µM | LC50 (concentration causing net 50% loss of initial cells) (CCRF-CEM): > 100 µM | TGI (CCRF-CEM): 50 µM | inhibition in vivo at 20 mg/kg (Rattus norvegicus [2]): 71.4% | GI50 (HCC 2998): 9.89 µM | LC50 (net 50% loss of initial cells) (HCC 2998): 92.5 µM | TGI (HCC 2998): 30.3 µM | GI50 (K562): 11.6 µM | LC50 (concentration killing 50% of initial cells) (K562): > 100 µM | TGI (K562): 87.5 µM | GI50 (786-0): 4.09 µM | TGI (786-0): 12.5 µM | CC50 (786-0; [3]): 35.3 µM | GI50 (SK-MEL-2): 16.8 µM | LC50 (SK-MEL-2): > 100 µM | TGI (SK-MEL-2): 58.2 µM | GI50 (A498): 14.9 µM | TGI (A498): 42.4 µM | CC50 (A498; [3]): > 100 µM | GI50 (SF-539): 2.98 µM | LC50 (concentration causing net 50% loss of initial cells) (SF-539): 37.5 µM | TGI (SF-539): 14 µM | GI50 (MDA-MB-435): 8.87 µM | TGI (MDA-MB-435): 24 µM | CC50 (MDA-MB-435; [3]): 59.5 µM | GI50 (NCI-H460): 4.03 µM | LC50 (50% lethal concentration) (NCI-H460): 41.3 µM | TGI (NCI-H460): 17 µM | GI50 (NCI-H23): 1.68 µM | LC50 (concentration killing 50% of initial cells) (NCI-H23): 35.4 µM | TGI (NCI-H23): 12.5 µM | GI50 (EKVX): 14.2 µM | TGI (EKVX): 35.3 µM | CC50 (EKVX; [3]): 87.4 µM | GI50 (NCI-H226): 5.21 µM | TGI (NCI-H226): 19.2 µM | CC50 (NCI-H226; [3]): 51.8 µM | GI50 (RXF 393): 6.69 µM | LC50 (RXF 393): 52.6 µM | TGI (RXF 393): 20.2 µM | GI50 (SW-620): 11.7 µM | TGI (SW-620): 31.3 µM | CC50 (SW-620; [3]): 84 µM | GI50 (SF-268): 5.63 µM | LC50 (concentration killing 50% of initial cells) (SF-268): 46.7 µM | TGI (SF-268): 19.5 µM | GI50 (SK-MEL-28): 10.9 µM | TGI (SK-MEL-28): 23.8 µM | CC50 (SK-MEL-28; [3]): 52 µM | GI50 (OVCAR-3): 11.5 µM | LC50 (concentration giving 50% net loss of initial cells) (OVCAR-3): 70.2 µM | TGI (OVCAR-3): 28.4 µM | GI50 (NCI/ADR-RES): 9.26 µM | TGI (NCI/ADR-RES): 22.7 µM | CC50 (NCI/ADR-RES; [3]): 53 µM | GI50 (UACC-62): 2.89 µM | LC50 (UACC-62): 34 µM | TGI (UACC-62): 11.4 µM | GI50 (HCT-15): 18.9 µM | CC50 (HCT-15; [3]): > 100 µM
